# High-throughput results deposited in PubChem BioAssay by Broad Institute.
# CAL PDZ FP-1: untagged CAL PDZ binding inhibitors, primary screen, biochemical, fluorescence polarization, HTS | Golgi-associated PDZ and coiled-coil motif-containing protein (Homo sapiens), Q9HD26 | purified CAL PDZ, TMR-peptide fluorescence polarization, 1 h | inhibition, % at 24.9 µM | 0.92% of 300,000 active;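 active means mean inhibition of at least 30% with at least half of replicates also reaching 30%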;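 further: 0% = DMSO neutral control and 100% = excess unlabeled competitor peptide PRC23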
# CAL PDZ FP-2: CAL PDZ peptide-binding inhibitors, primary screen, biochemical, fluorescence polarization, Cer-tagged CAL PDZ, HTS; Golgi-associated PDZ and coiled-coil motif-containing protein (Homo sapiens), Q9HD26; purified CAL PDZ, TMR-peptide fluorescence polarization, 1 h; inhibition, % at 20 µM; 0.02% of 330,000 active; AID 504414, 2011;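 active means highest replicate inhibition of at least 40%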;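 further: plate controls were DMSO neutral control wells for no effect and unlabeled competitor peptide control wells for full effect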
#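 Material: tagged CAL PDZ protein CerCALP, purified; buffer or medium: sodium phosphate/NaCl buffer pH 7.4 with TCEP, IgG, Thesit; also added: fluorescent TMR peptide probe; schedule: 1 h incubation at room temperature before polarization reading; technique: fluorescence polarization from S- and P-plane intensities, G-factor corrected; control set: unlabelled peptide and DMSO controls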
# DYRK1A inh: rat Dyrk1A kinase inhibitors, primary screen, biochemical, single point, plate reader; Dual specificity tyrosine-phosphorylation-regulated kinase 1A (Rattus norvegicus), Q63470; ADP-Glo luminescence, NFATc1 peptide; inhibition, % at 12.5 µM; 0.43% of 310,000 active; in the data active means inhibition above about 50%;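 further: plate controls were vehicle with enzyme for no effect and no enzyme for full effect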
# ARNT-TACC3 inh: disruptors of ARNT/TACC3 protein interaction, primary screen, biochemical, AlphaScreen, single concentration; Transforming acidic coiled-coil-containing protein 3 (Homo sapiens), Q9Y6A5; AlphaScreen His-ARNT PAS-B/GST-TACC3 binding, luminescence; TACC3 fragment carries E629A point mutation; inhibition, % at 9.99 µM; 0.66% of 390,000 active;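 active means mean inhibition of replicates at least 50% and at least half of replicates each reaching 50%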;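 further: 0% = complete ARNT plus TACC3 wells and 100% = ARNT alone without TACC3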
# Starred values were filed as active, the others as inactive; . = no result shown; + = active, no number. Sampled rows, rich in hits. Any-hit rate of the full collection: about 1.4%.
SMILES,CAL PDZ FP-1,CAL PDZ FP-2,DYRK1A inh,ARNT-TACC3 inh
O=C(O)c1ccc(/C=C/c2nc3ccccc3c(=O)[nH]2)cc1,+,2,27,-5
Cc1noc(C)c1NC(=O)N(C)C[C@@H]1Oc2ncc(C#CC(C)(C)O)cc2C(=O)N([C@H](C)CO)C[C@@H]1C,.,.,.,6
CCOc1ccc(NC(=O)c2c(NC(=O)CNCCN3CCOCC3)sc3c2CCC3)cc1,-2,-3,-4,64*
CCC(=O)N1C[C@H](C)[C@@H](OC)CN(C)C(=O)c2cc(NC(=O)c3ccc(F)cc3)ccc2OC[C@H]1C,.,.,.,-11
COc1ccc(S(=O)(=O)N(C)C[C@@H]2OCCCC[C@H](C)Oc3ccc(NC(=O)C4CCCCC4)cc3C(=O)N([C@@H](C)CO)C[C@@H]2C)cc1,.,.,.,11
COc1cc(C(=O)NCc2nnc(SCC(=O)Nc3c(C)cc(C)cc3C)o2)cc(OC)c1OC,60*,-1,0,2
O=C(COC(=O)c1cc(-c2cccs2)nc2ccccc12)NC1CCS(=O)(=O)C1 (configuration not stated),-8,0,6,49*
Cc1ccccc1C(=O)NN1CCOCC1,82*,0,.,-35
O=C(NCC1CCCCC1)c1cccnc1,43*,4,1,-3
COc1ccc(OC)c(NC(=O)C(C)N2c3cccc4cccc(c34)S2(=O)=O)c1 (configuration not stated),73*,0,0,4
Cc1cccc(NC(=S)N2CCN(C(=O)C3CCCO3)CC2)c1 (configuration not stated),67*,-2,0,0
O=C(O)COc1ccccc1/C=C1\SC(=S)N(/N=C/c2ccccc2O)C1=O,-2,-2,-5,70*
COc1ccc(CNc2nc(=S)[nH]c3cc(OC)c(OC)cc23)cc1,-5,0,0,51*
CCNc1nc(C(=O)O)nc(N2CCOCC2)n1,-2,-1,.,79*
Cc1c(CC(=O)O)c(=O)oc2c(C)c(OCc3c(F)cccc3Cl)ccc12,-6,.,-1,-22
Cc1ccc(NC(=S)Nc2ccc3cn[nH]c3c2)cc1C,0,-1,39,6
CCCC#Cc1cnc2c(c1)C(=O)N([C@H](C)CO)C[C@H](C)[C@@H](CN(C)C(=O)Nc1c(C)noc1C)O2,.,.,.,-2
CC1(C)C(/C=C/C=C/C=C/C=C2\N(CCCCS(=O)(=O)O)c3ccc4ccccc4c3C2(C)C)=[N+](CCCCS(=O)(=O)[O-])c2ccc3ccccc3c21,-9,2,5,65*
CO[C@@H]1CN(C)C(=O)c2cc(NC(=O)C3CC3)ccc2OC[C@@H](C)N(CC2CC2)C[C@@H]1C,.,.,.,-8
O=C(O)c1ccc(Cl)c(S(=O)(=O)NCC2CCCO2)c1 (configuration not stated),0,-1,5,-1
Cc1ccc(Cn2ncc3c(NN)ncnc32)cc1,2,-1,-6,66*
C[C@@H]1CN([C@H](C)CO)C(=O)c2cc(NC(=O)CCN3CCOCC3)ccc2O[C@@H]1CN(C)Cc1ccc(C(=O)Nc2ccccc2N)cc1,.,.,.,-6
CC(C)n1c(=S)[nH]c2c1c(=O)[nH]c(=O)n2C,43*,-2,-4,1
CCOC(=O)NC(=O)/C(N=Nc1ccc(C(F)(F)F)cc1)=C(\C)O,45*,0,-1,.
Nc1nc(-c2ccccc2)[nH]c(=O)c1N,-1,-3,75*,4
SMILES,CAL PDZ FP-1,CAL PDZ FP-2,DYRK1A inh,ARNT-TACC3 inh
COc1ccc(NS(=O)(=O)c2c(C)cc(C)cc2C)cc1,-3,0,2,-5
COC(=O)c1c(NC(=O)COC(=O)CNC(=O)c2ccco2)sc(C)c1C,58*,-1,4,4
CCOc1cc2nc(-c3ccc(OC)c(OC)c3)nc(NCCCN3CCOCC3)c2cc1OC,-2,-7,1,55*
C[C@@H]1CN([C@H](C)CO)C(=O)c2cccc(NC(=O)Nc3ccccc3)c2O[C@H]1CN(C)C,.,.,.,-2
C[C@@H]1CN([C@@H](C)CO)C(=O)Cc2cc(NC(=O)CCCN(C)C)ccc2O[C@@H]1CN(C)CC1CCCCC1,.,.,.,-8
O=C(CSc1ccc(-c2ccccc2)nn1)NC1CCCCC1,-3,5,-3,2
COc1cccc(/C=N/n2c(C3CCCCC3)n[nH]c2=S)c1OC,1,0,-2,-7
COc1cccc2c1C(=O)C=C(C)C2=O,.,-1,-2,8
